Reference: paper PMC4124904 (British journal of haematology, 2010)

Legend:
[1] = Pharmacokinetic analysis of idarubicin in plasma; format: in vivo, human; conditions: for Cmax: iv, Maximum idarubicin plasma concentration (cmax), schedule A
[2] = test system: patients with relapsed or refractory leukaemia; test: Phase I safety and tolerability: adverse events, DLT, MTD; format: in vivo, human; conditions: Schedule B: for 3 days, with idarubicin 12 mg/m^2/d IV for 3 days
[3] = Pharmacokinetic analysis of vorinostat and two metabolites; format: in vivo, human; conditions: for Tmax / Cmax: human, serum
How it was run: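 Relapsed/refractory leukaemia patients self-dosed oral HDAC inhibitor TID for 14 days (arm A) or 3 days (arm B), 3+3 escalation from 100 mg, with anthracycline 12 mg/m2 IV over 30 min on days 1–3. Blood clotted 20–30 min at 4°C, spun 2,000 × g 15 min at 4°C, serum stored at -70°C. […] Dosing times unrecorded, so only Cmax and Tmax were derived.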

[4] = test system: histone-H3 acetylation in PBMCs; test: Histone-H3 acetylation in PBMCs; format: in vivo, human
TOP2A mRNA = test: Real-time PCR of TOP2A mRNA expression in PBMCs; format: in vivo, human
[5] = test system: patients with refractory cutaneous T cell lymphoma (CTCL); conditions: et al 2007, cited from earlier work

In the case of CC(=O)[C@]1(O)Cc2c(O)c3c(c(O)c2[C@@H](O[C@H]2C[C@H](N)[C@H](O)[C@H](C)O2)C1)C(=O)c1ccccc1C3=O [idarubicin], the half-life ([1]; human, plasma, intravenous) is reported as roughly 11 h, the Cmax ([1]; human, plasma, mean, idarubicin 30-min intravenous infusion) is reported as 66.1 ng/mL and the Cmax ([1]; human, plasma, range, idarubicin 30-min intravenous infusion) is reported as 19.5 to 139 ng/mL. The “Idarubicin peak plasma concentration, mean” value ([1]; schedule B, idarubicin 30-min intravenous infusion) was 55.4 ng/mL.
For O=C(CCCCCCC(=O)Nc1ccccc1)NO [vorinostat], the “Maximum tolerated dose (MTD) of vorinostat” value [2] was 400 mg TID, the Plasma concentrations achieved ([3]; TID dosing for 3 days, dose levels of 400 mg and 500 mg) was greater than 2000 nM and the Tmax ([3]; oral) was 1 to 3 h. It also gave a Cmax ([3]; oral, Median Cmax for vorinostat, non-responders) of 800 nM, a Tmax ([3]; po, 100 mg) of 2.5 h and a Cmax ([3]; po, 100 mg, Vorinostat Mean Cmax, vorinostat 100 mg TID for 3 days oral, with idarubicin, N=3) of 688 nM. It also gave a Cmax ([3]; po, 100 mg, Vorinostat Median Cmax (Range), vorinostat 100 mg TID for 3 days oral, with idarubicin, N=3) of 331 nM, a Cmax ([3]; po, 200 mg, Vorinostat Mean Cmax, vorinostat 200 mg TID for 3 days oral, with idarubicin, N=3) of 522 nM and a Cmax ([3]; po, 200 mg, Vorinostat Median Cmax (Range), vorinostat 200 mg TID for 3 days oral, with idarubicin, N=3) of 443 nM. The Tmax ([3]; po, 300 mg) was 2.5 h, the Tmax ([3]; po, 400 mg) was 2.25 h and the “Vorinostat Median Tmax” value ([3]; vorinostat 100 mg TID for 3 days oral, with idarubicin, N=3) was 2 h. For the same compound, the “Vorinostat Median Tmax” value ([3]; vorinostat 200 mg TID for 3 days oral, with idarubicin, N=3) was 1 h, the “Vorinostat Median Tmax” value ([3]; vorinostat 500 mg TID for 3 days oral, with idarubicin, N=5) was 3 h and the “Patients with detectable histone acetylation at day 21” value ([4]; 3-day schedule of vorinostat) was 50%. The “Patient samples with increased histone-H3 acetylation” value ([4]; 15 of 33 available patient samples, both schedules) was 46%, the “Patients with increased histone-H3 acetylation” value ([4]; schedule A) was 5/11 and the “Patients with increased histone-H3 acetylation” value ([4]; schedule B) was 10/22. The “Change of TOP2A mRNA levels relative to pretreatment” value (TOP2A mRNA; schedule A, day 1 to day 21, p=0.016, Wilcoxon signed rank test) was “downregulation”, the “Change of TOP2A mRNA levels relative to pretreatment” value (TOP2A mRNA; schedule B, by day 3 of therapy, p=0.168, Wilcoxon, returned to baseline later) was “trend towards downregulation” and the Response rate ([5]; Phase II, 3 different schedules, refractory CTCL, ref Duvic) was 24%. For the same compound, the Objective response rate ([5]; second Phase II trial, progressive or refractory CTCL, ref Olsen) was 30%.
